Activity calls are given as the source filed them. No cut-off for these calls is given here.
Key:
[1] = target: T1, Acetylcholinesterase (Homo sapiens, UniProt P22303); assay: Mixed-type inhibition of recombinant human AChE using varying concentration of acetylthiocholine iodide as substrate at 0.17 to 1.36 nM by Lineweaver-burk plot analysis
Summary of the method: (§1)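 Kinetics on human recombinant AChE with acetylthiocholine at 0.113–0.566 mM and inhibitor at 0.17–1.36 nM. Lineweaver–Burk plots were fitted by weighted least squares. Ki was taken as the negative x-intercept of a replot of slopes vs [I]. K'i came from a plot of apparent 1/vmax vs [I]. Two independent experiments, each in triplicate.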

[2] = target: T1, Acetylcholinesterase; assay: Mixed-type inhibition of recombinant human AChE assessed as dissociation constant for protein-substrate-compound complex using acetylthiocholine iodide as substrate by Cornish-Bowden plot analysis; summary of the method: as §1
[3] = target: T1, Acetylcholinesterase; assay: Inhibition of recombinant human AChE using acetylthiocholineiodide as substrate preincubated for 20 mins followed by substrate addition by Ellman's method relative to parent compound
[4] = target: Cholinesterase (Homo sapiens, UniProt P06276); assay: Inhibition of human serum BChE using butyrylthiocholineiodide as substrate preincubated for 20 mins followed by substrate addition by Ellman's method relative to parent compound; format: cell-free
[5] = system: Mus musculus; assay: Cognitive enhancing effect in 11 months old APP/PS1 double mutant-transgenic mouse model assessed as increase in preference index for object at 2 mg/kg, ip administered thrice a week for 4 weeks by novel object recognition test; format: functional, organism-based
Summary of the method: (§2)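 Male APP/PS1 mice received 2 mg/kg i.p. in saline (or vehicle), three times per week for 4 weeks. Preference index = time exploring the relocated or novel object divided by total time exploring both objects. Mean ± SEM, n = 7 per group; one-way ANOVA with Bonferroni post hoc.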

[6] = system: Mus musculus; assay: Cognitive enhancing effect in 11 months old APP/PS1 double mutant-transgenic mouse model assessed as increase in preference index for object at 2 mg/kg, ip administered thrice a week for 4 weeks by novel object localization test; format: functional, organism-based; summary of the method: as §2
[7] = system: Mus musculus; assay: Antialzheimer activity in 11 months old APP/PS1 double mutant-transgenic mouse model assessed as amyloid beta40 levels in hippocampus at 2 mg/kg, ip administered thrice a week for 4 weeks by ELISA (reference value: 8.65 +/- 0.44 pg/ml); format: functional
Summary of the method: (§3)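 Male APP/PS1 mice received 2 mg/kg i.p. in saline (or vehicle), three times weekly for 4 weeks. After the behavioral tests, hippocampus was collected and Aβ40 and Aβ42 were measured with a specific ELISA kit. Mean ± SEM, n = 7 mice per group; one-way ANOVA with Bonferroni post hoc.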

[8] = system: Mus musculus; assay: Antialzheimer activity in 11 months old APP/PS1 double mutant-transgenic mouse model assessed as amyloid beta42 levels in hippocampus at 2 mg/kg, ip administered thrice a week for 4 weeks by ELISA (Rvb= 69.0 +/- 4.54 pg/ml); format: functional; summary of the method: as §3
[9] = system: Mus musculus; assay: Antialzheimer activity in 11 months old APP/PS1 double mutant-transgenic mouse model assessed as ratio of amyloid beta42 to amyloid beta40 levels in hippocampus at 2 mg/kg, ip administered thrice a week for 4 weeks by ELISA (reference value: 7.99 +/- 0.60); format: functional

T1 sequence (P22303 whole entry): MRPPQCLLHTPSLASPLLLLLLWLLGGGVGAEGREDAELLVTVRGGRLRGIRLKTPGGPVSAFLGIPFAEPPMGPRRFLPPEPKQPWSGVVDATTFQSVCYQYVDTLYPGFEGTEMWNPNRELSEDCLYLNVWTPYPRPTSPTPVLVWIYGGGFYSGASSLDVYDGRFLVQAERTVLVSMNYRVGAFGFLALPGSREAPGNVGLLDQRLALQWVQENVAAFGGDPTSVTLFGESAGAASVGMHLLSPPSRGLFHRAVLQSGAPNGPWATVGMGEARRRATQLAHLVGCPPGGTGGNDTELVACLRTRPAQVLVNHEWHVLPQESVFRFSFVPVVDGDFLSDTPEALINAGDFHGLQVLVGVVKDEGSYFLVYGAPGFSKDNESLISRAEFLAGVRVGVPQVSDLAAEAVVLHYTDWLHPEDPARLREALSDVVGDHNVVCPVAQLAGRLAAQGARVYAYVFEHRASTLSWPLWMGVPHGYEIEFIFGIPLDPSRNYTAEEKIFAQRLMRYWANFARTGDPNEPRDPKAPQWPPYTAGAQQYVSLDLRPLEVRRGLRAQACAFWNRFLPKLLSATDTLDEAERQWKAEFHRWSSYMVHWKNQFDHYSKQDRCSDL
Sequence of Cholinesterase (P06276 whole entry): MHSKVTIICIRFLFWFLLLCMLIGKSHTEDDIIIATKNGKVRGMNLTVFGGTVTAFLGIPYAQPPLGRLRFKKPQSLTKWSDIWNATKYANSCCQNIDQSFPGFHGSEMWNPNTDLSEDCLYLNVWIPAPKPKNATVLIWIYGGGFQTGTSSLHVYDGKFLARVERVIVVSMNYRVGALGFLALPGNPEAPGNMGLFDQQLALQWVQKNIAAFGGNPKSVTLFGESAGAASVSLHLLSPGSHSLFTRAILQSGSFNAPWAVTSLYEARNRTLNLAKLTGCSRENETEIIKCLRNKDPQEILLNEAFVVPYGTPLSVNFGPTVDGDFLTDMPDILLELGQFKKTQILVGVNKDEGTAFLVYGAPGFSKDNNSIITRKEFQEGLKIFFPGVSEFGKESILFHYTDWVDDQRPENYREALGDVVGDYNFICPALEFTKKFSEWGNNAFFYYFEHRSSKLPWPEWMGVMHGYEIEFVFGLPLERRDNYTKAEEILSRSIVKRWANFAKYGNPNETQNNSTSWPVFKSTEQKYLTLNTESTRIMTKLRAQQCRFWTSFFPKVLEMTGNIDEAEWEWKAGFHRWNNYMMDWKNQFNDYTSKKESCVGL

Row | Structure (SMILES) | Kd [1] | inhibition ([1]; dose 0.17-1.36 nM) | Ki [2] | fold change (FC) [3] | fold change (FC) [4] | Activity [5] | Activity [6] | Activity [7] | Activity [8] | Ratio [9]
1 | COc1cc(CNC(=O)CCCCCCNc2c3c(nc4cc(Cl)ccc24)CC2C=C(C)CC3C2)ccc1O (stereo not given) | 940 pM | Active | 940 pM | – | – | – | – | – | – | –
2 | COc1cc(CNC(=O)Cc2cn(CCCCC3=CC4Cc5nc6cc(Cl)ccc6c(N)c5C(C3)C4)nn2)ccc1O (stereo not given) | – | – | – | 25 | 25 | Active | Active | 18.4 pg/mL | 62.6 pg/mL | 3.42
